How the values were obtained:
MT4 [1] = assay: Effective concentration required to achieve 50% protection of MT-4 cells against cytopathic effect of HIV-2 (8 days); format: functional, cell-based; conditions: Homo sapiens, MT4, 192 h
How it was run: (§1)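 MT-4 cells (1 × 10⁴ per well, RPMI with 10% FCS) with various compound concentrations, infected with 100 CCID50 of HIV-2 CBL 20 from persistently infected CEM supernatant. Viable cells read by MTT. EC50 is the dose giving 50% protection from virus cytopathicity. Mean of three independent experiments.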

MT4 [2] = assay: Concentration required to reduce the viability of mock-infected MT-4 cells by 50% (4 days); format: functional; conditions: Homo sapiens, MT4, 96 h
How it was run: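 Mock-infected MT-4 cells (1 × 10⁴ per well) in RPMI with 10% FCS, exposed to a range of compound concentrations and incubated 4 days at 37 °C. Viable cells counted by MTT. CC50 is the dose cutting viability by 50%. Mean of three independent experiments. Cultures were checked periodically for mycoplasma.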

MT4 [3] = assay: Effective concentration required to achieve 50% protection of MT-4 cells against cytopathic effect of HIV-1 (4 days); format: functional, cell-based; conditions: Homo sapiens, MT4, 96 h
How it was run: as §1, with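 “HIV-1 IIIB” for “HIV-2 CBL 20”, “H9/IIIB” for “CEM”, “After 4 days at 37 °C, viable” for “Viable”, “experiments. Cytotoxicity run in parallel.” for “experiments.”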

[4] = Ratio of CC50 value that of EC50 value(HIV-2); format: functional
How it was run: (§2)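 Selectivity index as the CC50/EC50 ratio. CC50 comes from mock-infected MT-4 viability by MTT. EC50 comes from MTT-measured protection of MT-4 cells infected with 100 CCID50 of HIV-1 IIIB or HIV-2 CBL 20. Data are means of three experiments.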

[5] = Ratio of CC50 value that of EC50 value(HIV-1); format: functional; how it was run: as §2

Row | Structure (SMILES) | EC50 (MT4 [1]) | CC50 (MT4 [2]) | EC50 (MT4 [3]) | Ratio [4] | Ratio [5]
1 | Nc1nccc2c1nnn2C1COC(CO)C1 (configuration not stated) | > 425 µM | > 425 µM | > 425 µM |  | 
2 | Nc1ccnc2c1ncn2C1COC(COP(=O)(OCC(Cl)(Cl)Cl)OCC(Cl)(Cl)Cl)C1 (configuration not stated) | > 100 µM | > 100 µM | > 100 µM |  | 
3 | Nc1nccc2c1ncn2C1COC(COP(=O)(OCC(Cl)(Cl)Cl)OCC(Cl)(Cl)Cl)C1 (configuration not stated) | > 34 µM | 34 µM | > 34 µM |  | 
4 | COC(=O)C(C)NP(=O)(OCC1CC(n2cnc3c(N)ncnc32)CO1)Oc1ccccc1 (configuration not stated) | 0.04 µM | 2.9 µM | 0.06 µM | 65 | 48
5 | Nc1ncnc2c1ncn2[C@H]1CO[C@@H](CO)C1 | 32 µM | > 425 µM | 21 µM | > 13 | > 20
6 | Nc1ccnc2c1nnn2C1COC(CO)C1 (configuration not stated) | > 425 µM | > 425 µM | > 425 µM |  | 
7 | Nc1ncnc2c1nnn2C1COC(CO)C1 (configuration not stated) | > 425 µM | > 425 µM | > 425 µM |  | 
8 | Nc1nccc2c1ncn2C1COC(CO)C1 (configuration not stated) | > 425 µM | > 425 µM | > 425 µM |  | 
9 | Nc1ncnc2c1ncn2C1COC(COP(=O)(OCC(Cl)(Cl)Cl)OCC(Cl)(Cl)Cl)C1 (configuration not stated) | > 173 µM | ≥ 173 µM | 87 µM |  | > 2
10 | Nc1ncnc2c1nnn2C1COC(COP(=O)(OCC(Cl)(Cl)Cl)OCC(Cl)(Cl)Cl)C1 (configuration not stated) | > 92 µM | 92 µM | > 92 µM |  | 
11 | Nc1ccnc2c1nnn2C1COC(COP(=O)(OCC(Cl)(Cl)Cl)OCC(Cl)(Cl)Cl)C1 (configuration not stated) | > 100 µM | > 100 µM | > 100 µM |  | 
12 | O=c1[nH]cnc2c1ncn2[C@H]1CC[C@@H](CO)O1 [DIDANOSINE] | 11 µM | > 425 µM | 10 µM | > 38 | > 42
13 | Nc1nccc2c1nnn2C1COC(COP(=O)(OCC(Cl)(Cl)Cl)OCC(Cl)(Cl)Cl)C1 (configuration not stated) | > 173 µM | > 173 µM | > 173 µM |  | 
14 | Nc1ccnc2c1ncn2C1COC(CO)C1 (configuration not stated) | > 425 µM | > 425 µM | > 425 µM |  | 
15 | COC(=O)C(C)NP(=O)(OCC1CC(n2nnc3c(N)ncnc32)CO1)Oc1ccccc1 (configuration not stated) | 105 µM | 146 µM | 17 µM | 1.4 | 8.5
16 | Cc1cn([C@H]2C[C@H](N=[N+]=[N-])[C@@H](CO)O2)c(=O)[nH]c1=O [ZIDOVUDINE] | 0.04 µM | > 80 µM | 0.01 µM |  | 

— ChEMBL document CHEMBL1127858, “Synthesis and evaluation of the anti-HIV activity of aza and deaza analogues of isoddA and their phosphates as prodrugs” (J Med Chem, 1994)
